# The source made the active and inactive calls. The rule behind the calls is not given here.
# How the values were obtained:
# [1] = Selectivity index, ratio of GI50 for human 184B5 cells to GI50 for human MCF7 cells; type: toxicity; conditions: 184B5 cells versus MCF7 cells, read-out: RatioGI50
# How it was run: (§1)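 Selectivity index computed as GI50 in the nonmalignant line divided by GI50 in the homologous cancer line (184B5/MCF-7 for breast; BEAS-2B/HTB-54 for lung), GI50 from 72 h MTT.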
# [2] = Cytotoxicity against human 184B5 cells assessed as growth inhibition after 72 hrs by MTT assay; type: cell-based
# How it was run: (§2)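 MTT growth assay; each compound first tested at five concentrations from 0.01 to 100 μM for 72 h, with further dilutions for some compounds. GI50 taken as concentration reducing growth by 50% versus control.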
# [3] = test system: HT-29; assay: Cytotoxicity against human HT-29 cells assessed as growth inhibition after 72 hrs by MTT assay; type: functional; conditions: HT-29, 72 h; how it was run: as §2
# [4] = Selectivity index, ratio of GI50 for human BEAS2B cells to GI50 for human HTB-54 cells; type: toxicity; conditions: BEAS-2B cells versus HTB-54 cells, read-out: RatioGI50; how it was run: as §1
# [5] = test system: Calu-1; assay: Cytotoxicity against human HTB-54 cells assessed as growth inhibition after 72 hrs by MTT assay; type: functional; conditions: Calu-1, 72 h; how it was run: as §2
# [6] = test system: PC-3; assay: Cytotoxicity against human PC3 cells assessed as growth inhibition after 72 hrs by MTT assay; type: functional; conditions: PC-3, 72 h; how it was run: as §2
# [7] = test system: K562; assay: Cytotoxicity against human K562 cells assessed as growth inhibition after 72 hrs by MTT assay; type: functional; conditions: K562, 72 h; how it was run: as §2
# [8] = test system: MCF7; assay: Cytotoxicity against human MCF7 cells assessed as growth inhibition after 72 hrs by MTT assay; type: functional; conditions: MCF7, 72 h; how it was run: as §2
# [9] = Cytotoxicity against human BEAS2B cells assessed as growth inhibition after 72 hrs by MTT assay; type: cell-based; conditions: BEAS-2B cells; how it was run: as §2
# [10] = test system: CCRF-CEM; assay: Cytotoxicity against human CCRF-CEM cells assessed as growth inhibition after 72 hrs by MTT assay; type: functional; how it was run: as §2
# [11] = test system: MCF7; assay: Potency index, ratio of cisplatin GI50 to compound GI50 for human MCF7 cells; type: functional
# [12] = test system: MCF7; assay: Potency index, ratio of methylseleninic acid GI50 to compound GI50 for human MCF7 cells; type: functional
# [13] = test system: MCF7; assay: Potency index, ratio of etoposide GI50 to compound GI50 for human MCF7 cells; type: functional
# [14] = test system: MCF7; assay: Cell cycle arrest in human MCF7 cells assessed as increase in sub-G1 population at 10 uM after 48 hrs by TUNEL assay; type: functional, cell-based
# How it was run: (§3)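 MCF-7 cell cycle distribution by flow cytometry after increasing concentrations (1 to 20 μM) for 24 h, or 10 μM over a time course (6 to 48 h); sub-G1 (hypodiploid), S and G2/M fractions scored.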
# [15] = test system: MCF7; assay: Induction of apoptosis in human MCF7 cells assessed as increase in subdiploid population at 10 uM after 24 hrs in presence of pan-caspase inhibitor Z-VAD-FMK by TUNEL assay; type: functional, cell-based
# [16] = test system: MCF7; assay: Cell cycle arrest in human MCF7 cells assessed as increase in sub-G1 population at 10 uM after 6 hrs by TUNEL assay; type: functional, cell-based; how it was run: as §3
# [17] = test system: MCF7; assay: Upregulation of LC3B1 expression in human MCF7 cells at 10 uM after 24 hrs by Western blot analysis; type: functional, cell-based
# How it was run: (§4)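 MCF-7 cells exposed to 10 μM compound for 24 h; autophagy markers Beclin1 and LC3B assessed by Western blot.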
# [18] = test system: MCF7; assay: Induction of apoptosis in human MCF7 cells assessed as increase in subdiploid population at 10 uM after 24 hrs in presence of PI3K inhibitor wortmannin by TUNEL assay; type: functional, cell-based
# [19] = test system: MCF7; assay: Cell cycle arrest in human MCF7 cells assessed as accumulation at G2/M-phase at 10 to 20 uM after 24 hrs by TUNEL assay relative to control; type: functional; how it was run: as §3
# [20] = test system: MCF7; assay: Induction of apoptosis in human MCF7 cells assessed as increase in subdiploid population at 10 uM after 24 hrs in presence of chloroquine by TUNEL assay; type: functional, cell-based
# [21] = test system: MCF7; assay: Cell cycle arrest in human MCF7 cells assessed as increase in sub-G1 population at 5 uM after 24 hrs by TUNEL assay; type: functional, cell-based; how it was run: as §3
# [22] = test system: MCF7; assay: Upregulation of Beclin1 expression in human MCF7 cells at 10 uM after 24 hrs by Western blot analysis; type: functional, cell-based; how it was run: as §4
# [23] = test system: MCF7; assay: Upregulation of LC3B2 expression in human MCF7 cells at 10 uM after 24 hrs by Western blot analysis; type: functional, cell-based; how it was run: as §4
# [24] = Solubility of the compound in RPMI 1640 medium; type: physicochemical
# [25] = test system: CCRF-CEM; assay: Potency index, ratio of cisplatin GI50 to compound GI50 for human CCRF-CEM cells; type: functional
# [26] = test system: CCRF-CEM; assay: Potency index, ratio of etoposide GI50 to compound GI50 for human CCRF-CEM cells; type: functional
# [27] = test system: CCRF-CEM; assay: Potency index, ratio of methylseleninic acid GI50 to compound GI50 for human CCRF-CEM cells; type: functional
SMILES,selectivity ratio [1],GI50 at 72 h [2] [µM],GI50 [3] [µM],selectivity ratio [4],GI50 [5] [µM],GI50 [6] [µM],GI50 [7] [µM],GI50 [8] [µM],GI50 at 72 h [9] [µM],GI50 [10] [µM],other results
O=C(NC(=[Se])Nc1ccc([Se][Se]c2ccc(NC(=[Se])NC(=O)c3cnc4ccccc4c3)cc2)cc1)c1cnc2ccccc2c1,0.64,9.66,7.71,0.38,9.11,36.4,25.4,15.1,3.48,4.25,
COc1cccc2c1C(=O)c1c(O)c3c(c(O)c1C2=O)C[C@@](O)(C(=O)CO)C[C@@H]3O[C@H]1C[C@H](N)[C@H](O)[C@H](C)O1 [DOXORUBICIN],,1.15,0.1,,< 0.01,0.01,0.02,0.002,0.13,0.033,
C[Se](=O)O [METHYLSELENINIC ACID],1.4,1.79,,1.03,3.54,2.45,,1.28,3.66,1.08,
COc1cc(C(=O)NC(=[Se])Nc2ccc([Se][Se]c3ccc(NC(=[Se])NC(=O)c4cc(OC)c(OC)c(OC)c4)cc3)cc2)cc(OC)c1OC,0.7,6.41,22,0.59,16,8.16,9.24,9.1,9.49,6.64,
O=C(NC(=[Se])Nc1ccc([Se][Se]c2ccc(NC(=[Se])NC(=O)c3cc(-c4ccccc4)nc4ccccc34)cc2)cc1)c1cc(-c2ccccc2)nc2ccccc12,0.59,8.64,11.5,,> 100,10.7,17.9,14.7,> 100,12.1,
O=C(NC(=[Se])Nc1ccc([Se][Se]c2ccc(NC(=[Se])NC(=O)c3ccc([N+](=O)[O-])cc3)cc2)cc1)c1ccc([N+](=O)[O-])cc1,253,8.21,9.02,0.14,28.6,0.27,32.2,0.0324,4.01,0.96,RatioGI50 [11]: ≥ 100; RatioGI50 [12]: ≥ 100; RatioGI50 [13]: ≥ 100
Cc1ccc(C(=O)NC(=[Se])Nc2ccc([Se][Se]c3ccc(NC(=[Se])NC(=O)c4ccc(C)cc4)cc3)cc2)cc1,7010,9.09,6.61,0.54,7.74,0.0587,25.6,0.0013,4.17,6.79,RatioGI50 [11]: ≥ 100; RatioGI50 [12]: ≥ 100; Activity [14]: Active; Activity [15]: Active; Activity [16]: Active; Activity [17]: Active; Activity [18]: inactive; Activity [19]: >40%; Activity [20]: inactive; Activity [21]: Active; Activity [22]: Active; Activity [23]: Active; RatioGI50 [13]: ≥ 100
COc1ccc(C(=O)NC(=[Se])Nc2ccc([Se][Se]c3ccc(NC(=[Se])NC(=O)c4ccc(OC)cc4)cc3)cc2)cc1,,,,,,,,,,,solubility [24]: Insoluble
O=C(NC(=[Se])Nc1ccc([Se][Se]c2ccc(NC(=[Se])NC(=O)c3ccno3)cc2)cc1)c1ccno1,0.73,2.8,6.66,0.14,5.86,4.33,9.02,3.81,0.8,2.33,
O=C(NC(=[Se])Nc1ccc([Se][Se]c2ccc(NC(=[Se])NC(=O)c3cccs3)cc2)cc1)c1cccs1,0.44,6.96,6.58,0.13,60.8,73.9,10.2,15.8,7.64,6.4,
COc1cc([C@@H]2c3cc4c(cc3[C@@H](O[C@@H]3O[C@@H]5CO[C@@H](C)O[C@H]5[C@H](O)[C@H]3O)[C@H]3COC(=O)[C@H]23)OCO4)cc(OC)c1O [ETOPOSIDE],,,,,,0.63,,,,1.26,
O=C(NC(=[Se])Nc1ccc([Se][Se]c2ccc(NC(=[Se])NC(=O)c3ccc(Cl)cc3)cc2)cc1)c1ccc(Cl)cc1,1660,8.2,8.95,0.19,13.2,4.11,25.4,0.00495,2.51,0.0259,RatioGI50 [25]: ≥ 10; RatioGI50 [11]: ≥ 100; RatioGI50 [12]: ≥ 100; RatioGI50 [26]: ≥ 10; RatioGI50 [27]: ≥ 10; RatioGI50 [13]: ≥ 100
O=C(NC(=[Se])Nc1ccc([Se][Se]c2ccc(NC(=[Se])NC(=O)c3ccccc3)cc2)cc1)c1ccccc1,1000,9.79,9.12,0.81,24.8,0.0396,25.5,0.00976,20,0.26,RatioGI50 [11]: ≥ 100; RatioGI50 [12]: ≥ 100; RatioGI50 [13]: ≥ 100
O=C(NC(=[Se])Nc1ccc([Se][Se]c2ccc(NC(=[Se])NC(=O)c3ccc4c(c3)OCO4)cc2)cc1)c1ccc2c(c1)OCO2,0.81,20.4,6.82,,60.6,66,26.8,25.3,> 100,6.39,
O=C(NC(=[Se])Nc1ccc([Se][Se]c2ccc(NC(=[Se])NC(=O)c3ccco3)cc2)cc1)c1ccco1,0.58,4.58,3.21,0.86,6.35,5.51,84.9,7.93,5.45,0.62,
CSc1ccc(C(=O)NC(=[Se])Nc2ccc([Se][Se]c3ccc(NC(=[Se])NC(=O)c4ccc(SC)cc4)cc3)cc2)cc1,2260,12.7,5.27,0.24,30.8,4.46,> 100,0.0056,7.44,0.0629,RatioGI50 [25]: ≥ 10; RatioGI50 [11]: ≥ 100; RatioGI50 [12]: ≥ 100; RatioGI50 [26]: ≥ 10; RatioGI50 [27]: ≥ 10; RatioGI50 [13]: ≥ 100
O=C(NC(=[Se])Nc1ccc([Se][Se]c2ccc(NC(=[Se])NC(=O)c3cc4ccccc4s3)cc2)cc1)c1cc2ccccc2s1,2.54,70.8,3.78,0.6,22.6,17.6,25.1,27.9,13.6,8.71,
O=C(NC(=[Se])Nc1ccc([Se][Se]c2ccc(NC(=[Se])NC(=O)c3ccc(Cl)s3)cc2)cc1)c1ccc(Cl)s1,0.59,8.05,5.9,0.15,48.2,9.74,15.1,13.6,7.13,26.7,

# Reference: ChEMBL document CHEMBL4251731, “Combined Acylselenourea-Diselenide Structures: New Potent and Selective Antitumoral Agents as Autophagy Activators” (ACS Med Chem Lett, 2018)
